# Assays:
# [1] = system: Sporothrix schenckii; experiment: Antifungal activity against Sporothrix schenckii; format: functional
# Method in brief: (§1)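 Broth microdilution following the EUCAST reference procedure for spore-forming moulds, in flat-bottom plates with RPMI 1640 plus 2% glucose. Inoculum was 2 × 10^5 to 5 × 10^5 CFU/ml. MICs were read visually at 24 and 48 h as 100% growth reduction versus a drug-free control for polyenes and azoles. MEC was used for caspofungin. Tests were run in duplicate and repeated twice.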
# [2] = system: Candida parapsilosis; experiment: Antifungal activity against Candida parapsilosis by EUCAST method; format: functional; details: Lodderomyces parapsilosis
# Method in brief: (§2)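 Broth microdilution in flat-bottom plates in RPMI 1640 with 2% glucose; inoculum 0.5 × 105 to 2.5 × 10^5 CFU/ml. MICs were read spectrophotometrically at 24 h. AMB endpoint: ≥90% growth reduction vs drug-free control well. Azole and CPF endpoint: 50% reduction in optical density. MFC was taken as the lowest concentration giving 99% killing.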
# [3] = system: Rhizopus; experiment: Antifungal activity against Rhizopus species by EUCAST method; format: functional; method in brief: as §1
# [4] = system: Rhizomucor; experiment: Antifungal activity against Rhizomucor species; format: functional
# [5] = Antifungal activity against Rhinocladiella aquaspersa; format: functional
# Method in brief: (§3)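 Dematiaceous fungi were tested by the EUCAST spore-forming mold reference procedure: flat-bottom microdilution plates, RPMI 1640 plus 2% glucose, inoculum 2 × 105 to 5 × 10^5 CFU/ml. Endpoints were read visually at 24 and 48 h. Polyenes and azoles: 100% growth reduction vs drug-free control. CPF: minimum effective concentration. Run in duplicate and repeated twice.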
# [6] = system: Aspergillus terreus; experiment: Antifungal activity against Aspergillus terreus; format: functional
# [7] = system: Rhizopus arrhizus; experiment: Antifungal activity against Rhizopus oryzae by EUCAST method; format: functional; method in brief: as §1
# [8] = Antifungal activity against Rhinocladiella aquaspersa by EUCAST method; format: functional; method in brief: as §3
# [9] = system: Penicillium sp.; experiment: Antifungal activity against Penicillium species; format: functional
# [10] = system: Clavispora lusitaniae; experiment: Antifungal activity against Candida lusitaniae by EUCAST method; format: functional; method in brief: as §2
# [11] = system: Trichosporon asahii; experiment: Antifungal activity against Trichosporon asahii by EUCAST method; format: functional
# Method in brief: (§4)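 Nonfermentative yeasts were tested by the EUCAST microdilution recommendations with one change: plates were sealed and agitated at 350 rpm and 30°C for 48 h.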
# [12] = system: Trichosporon asahii; experiment: Antifungal activity against Trichosporon asahii; format: functional; method in brief: as §4
# [13] = system: Curvularia lunata; experiment: Antifungal activity against Curvularia lunata; format: functional
# [14] = system: Nakaseomyces glabratus; experiment: Antifungal activity against Candida glabrata by EUCAST method; format: functional; method in brief: as §2
# [15] = system: Trichosporon inkin; experiment: Antifungal activity against Trichosporon inkin; format: functional; method in brief: as §4
# [16] = system: Aspergillus flavus; experiment: Antifungal activity against Aspergillus flavus; format: functional
# [17] = system: Cryptococcus gattii; experiment: Antifungal activity against Cryptococcus neoformans var. gattii by EUCAST method; format: functional, Cryptococcus bacillisporus
# Method in brief: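 EUCAST yeast microdilution, modified for nonfermentative yeasts: plates were sealed and agitated at 350 rpm and 30°C for 48 h.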
# [18] = system: Curvularia lunata; experiment: Antifungal activity against Curvularia lunata by EUCAST method; format: functional; method in brief: as §3
# [19] = system: Curvularia australiensis; experiment: Antifungal activity against Bipolaris australiensis; format: functional; method in brief: as §3
# [20] = Antifungal activity against Rhizopus microsporus var. oligosporus by EUCAST method; format: functional; method in brief: as §1
# [21] = system: Trichosporon inkin; experiment: Antifungal activity against Trichosporon inkin by EUCAST method; format: functional; method in brief: as §4
# [22] = system: Mucor; experiment: Antifungal activity against Mucor species; format: functional
# [23] = system: Saccharomyces cerevisiae; experiment: Antifungal activity against Saccharomyces cerevisiae by EUCAST method; format: functional
# Method in brief: (§5)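 EUCAST broth microdilution for yeasts in flat-bottom plates, RPMI 1640 with 2% glucose, inoculum 0.5 × 105 to 2.5 × 10^5 CFU/ml. […] MFC is the lowest concentration giving 99% killing.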
# [24] = system: Pichia kudriavzevii; experiment: Antifungal activity against Candida krusei; format: functional; method in brief: as §5
# [25] = system: Aspergillus niger; experiment: Antifungal activity against Aspergillus niger by EUCAST method; format: functional
# [26] = system: Candida tropicalis; experiment: Antifungal activity against Candida tropicalis; format: functional; method in brief: as §2
# [27] = system: Cunninghamella; experiment: Antifungal activity against Cunninghamella species by EUCAST method; format: functional
# [28] = system: Rhizomucor; experiment: Antifungal activity against Rhizomucor species by EUCAST method; format: functional; method in brief: as §1
# [29] = system: Candida albicans; experiment: Antifungal activity against Candida albicans by EUCAST method; format: functional; method in brief: as §2
# [30] = system: Aspergillus fumigatus; experiment: Antifungal activity against Aspergillus fumigatus by EUCAST method; format: functional
# [31] = system: Mucor hiemalis; experiment: Antifungal activity against Mucor hiemalis; format: functional
# [32] = system: Absidia; experiment: Antifungal activity against Absidia species by EUCAST method; format: functional
# [33] = system: Geotrichum candidum; experiment: Antifungal activity against Geotrichum candidum by EUCAST method; format: functional
# [34] = system: Scedosporium apiospermum; experiment: Antifungal activity against Scedosporium apiospermum by EUCAST method; format: functional; method in brief: as §1
# [35] = system: Aspergillus terreus; experiment: Antifungal activity against Aspergillus terreus by EUCAST method; format: functional
smiles,measurement,setting,value
CC[C@@H]([C@H](C)O)n1ncn(-c2ccc(N3CCN(c4ccc(OC[C@@H]5CO[C@@](Cn6cncn6)(c6ccc(F)cc6F)C5)cc4)CC3)cc2)c1=O [POSACONAZOLE],MFC,[1],0.5 µg/mL
same,MIC,[2],0.05 µg/mL
same,MIC,[3],0.78 µg/mL
same,MFC,[4],> 2 µg/mL
same,MFC,[5],0.125 µg/mL
same,MFC,[6],0.5 µg/mL
same,MIC,[7],1.89 µg/mL
same,MIC,[8],0.06 µg/mL
same,MFC,[9],0.5 µg/mL
same,MIC,[10],0.06 µg/mL
same,MIC,[11],6 µg/mL
same,MFC,[12],> 8 µg/mL
same,MFC,[13],0.5 µg/mL
same,MIC,[14],1.58 µg/mL
same,MFC,[15],0.5 µg/mL
same,MFC,[16],0.5 µg/mL
same,MIC,[17],0.06 µg/mL
same,MIC,[18],0.25 µg/mL
same,MFC,[19],0.125 µg/mL
same,MIC,[20],5.33 µg/mL
same,MIC,[21],0.28 µg/mL
same,MFC,[22],2 µg/mL
same,MIC,[23],0.66 µg/mL
same,MFC,[24],0.5 µg/mL
same,MIC,[25],0.26 µg/mL
same,MFC,[26],> 0.12 µg/mL
same,MIC,[27],2 µg/mL
same,MIC,[28],2.23 µg/mL
same,MIC,[29],0.14 µg/mL
same,MIC,[30],0.37 µg/mL
same,MFC,[31],2 µg/mL
same,MIC,[32],0.33 µg/mL
same,MIC,[33],0.37 µg/mL
same,MIC,[34],1 µg/mL
same,MIC,[35],0.19 µg/mL

# — ChEMBL document CHEMBL1275524, “Activities of antifungal agents against yeasts and filamentous fungi: assessment according to the methodology of the European Committee on Antimicrobial Susceptibility Testing” (2008)
